According to ChEMBL document CHEMBL1629494, “New amino acid esters of salicylanilides active against MDR-TB and other microbes” (Eur J Med Chem, 2010):

Key:
Assay type in all cases: functional
Mycobacterium avium [1] = assay: Antimycobacterial activity against multidrug-resistant Mycobacterium avium 330/88 after 21 days by micromethod; settings: 330/88, 504 h
Outline: (§1)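 Micromethod in Sula semisynthetic medium, with compounds added as DMSO solutions at 1000, 500, 250, 125, 62, 32, 16, 8, 4, 2, 1, 0.5, 0.25. Inoculum dilutions: H37Rv 10^-3; M. avium 330/88 10^-5; M. kansasii 235/80 10^-4; M. kansasii 6509/96 10^-5. Incubated at 37 °C, read at 14 and 21 days, and at 7 days for M. kansasii. MIC was the lowest concentration inhibiting growth.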

Candida tropicalis [2] = assay: Antifungal activity against Candida tropicalis 156 after 48 hrs by broth microdilution method; settings: Candida tropicalis, 156, 48 h
[3] = system: Trichophyton mentagrophytes; assay: Antifungal activity against Trichophyton mentagrophytes after 24 hrs by broth microdilution method
Trichosporon beigelii [4] = assay: Antifungal activity against Trichosporon beigelii 1188 after 24 hrs by broth microdilution method; settings: Trichosporon beigelii, 1188, 24 h
Mycobacterium avium [5] = assay: Antimycobacterial activity against multidrug-resistant Mycobacterium avium 330/88 after 14 days by micromethod; settings: 330/88, 336 h; outline: as §1
Staphylococcus aureus [6] = assay: Antibacterial activity against methicillin-resistant Staphylococcus aureus H5996/08 after 48 hrs by broth microdilution method; settings: H5996/08, 48 h
Outline: (§2)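 Broth microdilution following […], with twofold compound dilutions in Mueller-Hinton bouillon. Incubated 24 and 48 h at 35 °C in the dark in a humid atmosphere. MIC (IC80) was taken as ≥80% growth reduction versus control, read visually and photometrically.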

[7] = system: Staphylococcus epidermidis; assay: Antibacterial activity against Staphylococcus epidermidis H6966/08 after 24 hrs by broth microdilution method; settings: H6966/08, 24 h; outline: as §2
Enterococcus sp. [8] = assay: Antibacterial activity against Enterococcus sp. J14365/08 after 48 hrs by broth microdilution method; settings: J14365/08, 48 h; outline: as §2
Staphylococcus aureus [9] = assay: Antibacterial activity against methicillin-resistant Staphylococcus aureus H5996/08 after 24 hrs by broth microdilution method; settings: H5996/08, 24 h; outline: as §2
Nakaseomyces glabratus [10] = assay: Antifungal activity against Candida glabrata 20/I after 24 hrs by broth microdilution method
Mycobacterium kansasii [11] = assay: Antimycobacterial activity against Mycobacterium kansasii 6509/96 after 14 days by micromethod; settings: 6509/96, 336 h; outline: as §1
Mycobacterium kansasii [12] = assay: Antimycobacterial activity against Mycobacterium kansasii
[13] = system: Trichophyton mentagrophytes; assay: Antifungal activity against Trichophyton mentagrophytes after 48 hrs by broth microdilution method
Mycobacterium kansasii [14] = assay: Antimycobacterial activity against Mycobacterium kansasii 235/80 after 7 days by micromethod; settings: 235/80, 168 h; outline: as §1
Klebsiella pneumoniae [15] = assay: Antibacterial activity against Klebsiella pneumoniae D11750/08 after 48 hrs by broth microdilution method; settings: D11750/08, 48 h; outline: as §2
[16] = system: Mycobacterium tuberculosis; assay: Antimycobacterial activity against drug-sensitive Mycobacterium tuberculosis
Mycobacterium kansasii [17] = assay: Antimycobacterial activity against Mycobacterium kansasii 6509/96 after 21 days by micromethod; settings: 6509/96, 504 h; outline: as §1
Klebsiella pneumoniae [18] = assay: Antibacterial activity against Klebsiella pneumoniae D11750/08 after 24 hrs by broth microdilution method; settings: D11750/08, 24 h; outline: as §2
Aspergillus fumigatus [19] = assay: Antifungal activity against Aspergillus fumigatus 231 after 24 hrs by broth microdilution method; settings: Aspergillus fumigatus, 231, 24 h
Escherichia coli [20] = assay: Antibacterial activity against Escherichia coli CCM 4517 after 48 hrs by broth microdilution method; settings: CCM 4517, 48 h; outline: as §2
Trichosporon beigelii [21] = assay: Antifungal activity against Trichosporon beigelii 1188 after 48 hrs by broth microdilution method; settings: Trichosporon beigelii, 1188, 48 h
Mycobacterium kansasii [22] = assay: Antimycobacterial activity against Mycobacterium kansasii 6509/96 after 7 days by micromethod; settings: 6509/96, 168 h; outline: as §1
Pichia kudriavzevii [23] = assay: Antifungal activity against Candida krusei E28 after 24 hrs by broth microdilution method; settings: E28, 24 h
Pichia kudriavzevii [24] = assay: Antifungal activity against Candida krusei E28 after 48 hrs by broth microdilution method; settings: E28, 48 h
Staphylococcus aureus [25] = assay: Antibacterial activity against Staphylococcus aureus CCM 4516/08 after 24 hrs by broth microdilution method; settings: CCM 4516/08, 24 h; outline: as §2
Lichtheimia corymbifera [26] = assay: Antifungal activity against Absidia corymbifera 272 after 24 hrs by broth microdilution method; settings: Lichtheimia corymbifera, 272, 24 h
Staphylococcus aureus [27] = assay: Antibacterial activity against Staphylococcus aureus CCM 4516/08 after 48 hrs by broth microdilution method; settings: CCM 4516/08, 48 h; outline: as §2
Mycobacterium kansasii [28] = assay: Antimycobacterial activity against Mycobacterium kansasii 235/80 after 14 days by micromethod; settings: 235/80, 336 h; outline: as §1
Candida albicans [29] = assay: Antifungal activity against Candida albicans ATCC 44859 after 48 hrs by broth microdilution method; settings: ATCC 44859, 48 h
Mycobacterium kansasii [30] = assay: Antimycobacterial activity against Mycobacterium kansasii 235/80 after 21 days by micromethod; settings: 235/80, 504 h; outline: as §1
Enterococcus sp. [31] = assay: Antibacterial activity against Enterococcus sp. J14365/08 after 24 hrs by broth microdilution method; settings: J14365/08, 24 h; outline: as §2
Lichtheimia corymbifera [32] = assay: Antifungal activity against Absidia corymbifera 272 after 48 hrs by broth microdilution method; settings: Lichtheimia corymbifera, 272, 48 h
[33] = system: Mycobacterium tuberculosis; assay: Antimycobacterial activity against Mycobacterium tuberculosis H37Rv 331/88 after 14 days by micromethod; settings: H37Rv 331/88, 336 h; outline: as §1
Escherichia coli [34] = assay: Antibacterial activity against Escherichia coli CCM 4517 after 24 hrs by broth microdilution method; settings: CCM 4517, 24 h; outline: as §2
[35] = system: Staphylococcus epidermidis; assay: Antibacterial activity against Staphylococcus epidermidis H6966/08 after 48 hrs by broth microdilution method; settings: H6966/08, 48 h; outline: as §2
[36] = system: Mycobacterium tuberculosis; assay: Antimycobacterial activity against Mycobacterium tuberculosis H37Rv 331/88 after 21 days by micromethod; settings: H37Rv 331/88, 504 h; outline: as §1
Candida albicans [37] = assay: Antifungal activity against Candida albicans ATCC 44859 after 24 hrs by broth microdilution method; settings: ATCC 44859, 24 h
Mycobacterium avium [38] = assay: Antimycobacterial activity against Mycobacterium avium
Nakaseomyces glabratus [39] = assay: Antifungal activity against Candida glabrata 20/I after 48 hrs by broth microdilution method
Candida tropicalis [40] = assay: Antifungal activity against Candida tropicalis 156 after 24 hrs by broth microdilution method; settings: Candida tropicalis, 156, 24 h
Aspergillus fumigatus [41] = assay: Antifungal activity against Aspergillus fumigatus 231 after 48 hrs by broth microdilution method; settings: Aspergillus fumigatus, 231, 48 h

Measured: MIC

CC(=O)N[C@@H](Cc1ccccc1)C(=O)Oc1cc(Cl)ccc1C(=O)Nc1cccc(Cl)c1
2 µM: Mycobacterium kansasii [22] | [33]
125 µM: Trichosporon beigelii [4] | Staphylococcus aureus [6] | Staphylococcus aureus [9] | Staphylococcus aureus [27] | Enterococcus sp. [31] | [35]
1 µM: Mycobacterium kansasii [12] | [16] | Mycobacterium avium [38]
62.5 µM: [3] | [7] | Lichtheimia corymbifera [26]
31.2 µM: Staphylococcus aureus [25]
4 µM: Mycobacterium avium [5] | Mycobacterium kansasii [11] | Mycobacterium kansasii [14] | Mycobacterium kansasii [28] | [36]
8 µM: Mycobacterium avium [1] | Mycobacterium kansasii [17] | Mycobacterium kansasii [30]
> 125 µM: all other assays above

OC(Cn1cncn1)(Cn1cncn1)c1ccc(F)cc1F [FLUCONAZOLE]
> 125 µM: Candida tropicalis [2] | Aspergillus fumigatus [19] | Lichtheimia corymbifera [26] | Lichtheimia corymbifera [32] | Aspergillus fumigatus [41]
0.98 µM: Nakaseomyces glabratus [10]
0.48 µM: Trichosporon beigelii [21]
0.06 µM: Candida albicans [37]
0.12 µM: Candida albicans [29] | Candida tropicalis [40]
15.6 µM: Pichia kudriavzevii [24]
3.91 µM: [13] | Pichia kudriavzevii [23] | Nakaseomyces glabratus [39]
0.24 µM: Trichosporon beigelii [4]
1.95 µM: [3]

CC(=O)N[C@@H](Cc1ccccc1)C(=O)Oc1ccc(Cl)cc1C(=O)Nc1cccc(Cl)c1
2 µM: Mycobacterium kansasii [22] | [33]
4 µM: [36]
32 µM: Mycobacterium avium [1]
8 µM: Mycobacterium avium [5] | Mycobacterium kansasii [11] | Mycobacterium kansasii [14] | Mycobacterium kansasii [17] | Mycobacterium kansasii [28] | Mycobacterium kansasii [30]
1 µM: Mycobacterium kansasii [12] | [16] | Mycobacterium avium [38]

CC(=O)N[C@@H](Cc1ccccc1)C(=O)Oc1cc(Cl)ccc1C(=O)Nc1ccc(Cl)cc1
15.6 µM: [3] | Trichosporon beigelii [4] | Staphylococcus aureus [27]
7.81 µM: Lichtheimia corymbifera [26] | Lichtheimia corymbifera [32]
1.95 µM: [7] | Staphylococcus aureus [9] | Staphylococcus aureus [25]
4 µM: Mycobacterium kansasii [14] | Mycobacterium kansasii [22] | Mycobacterium kansasii [28] | Mycobacterium kansasii [30] | [33] | [36]
3.9 µM: Enterococcus sp. [31]
31.2 µM: Staphylococcus aureus [6] | [13] | Pichia kudriavzevii [23] | Escherichia coli [34] | [35] | Candida albicans [37]
16 µM: Mycobacterium avium [1] | Mycobacterium kansasii [17]
125 µM: Klebsiella pneumoniae [15]
8 µM: Mycobacterium avium [5] | Mycobacterium kansasii [11]
62.5 µM: Klebsiella pneumoniae [18] | Trichosporon beigelii [21]
1 µM: Mycobacterium kansasii [12] | [16] | Mycobacterium avium [38]
> 125 µM: all other assays above

CC(=O)N[C@@H](Cc1ccccc1)C(=O)Oc1cc(Cl)ccc1C(=O)Nc1ccc(C(F)(F)F)cc1
32 µM: Mycobacterium avium [1]
125 µM: [3] | Trichosporon beigelii [4] | [7] | Staphylococcus aureus [9] | Staphylococcus aureus [25] | Enterococcus sp. [31]
4 µM: Mycobacterium kansasii [14] | Mycobacterium kansasii [22] | Mycobacterium kansasii [28] | Mycobacterium kansasii [30]
1 µM: Mycobacterium kansasii [12] | [16] | Mycobacterium avium [38]
16 µM: Mycobacterium avium [5] | [36]
62.5 µM: Aspergillus fumigatus [19] | Pichia kudriavzevii [23] | Lichtheimia corymbifera [26]
8 µM: Mycobacterium kansasii [11] | Mycobacterium kansasii [17] | [33]
> 125 µM: all other assays above

NNC(=O)c1ccncc1 [ISONIAZID]
> 250 µM: Mycobacterium avium [1] | Mycobacterium avium [5] | Mycobacterium kansasii [14] | Mycobacterium kansasii [28] | Mycobacterium kansasii [30]
2 µM: Mycobacterium kansasii [22]
0.5 µM: [33] | [36]
4 µM: Mycobacterium kansasii [11] | Mycobacterium kansasii [17]

Nc1ccc(C(=O)O)c(O)c1 [AMINOSALICYLIC ACID]
125 µM: Mycobacterium avium [1] | Mycobacterium kansasii [11] | Mycobacterium kansasii [14]
> 1000 µM: Mycobacterium kansasii [30]
500 µM: Mycobacterium kansasii [17]
62.5 µM: [33] | [36]
1000 µM: Mycobacterium kansasii [28]
32 µM: Mycobacterium avium [5] | Mycobacterium kansasii [22]

CC(=O)N[C@@H](Cc1ccccc1)C(=O)Oc1ccc(Cl)cc1C(=O)Nc1ccc(Cl)cc1
4 µM: Mycobacterium kansasii [11] | Mycobacterium kansasii [14] | Mycobacterium kansasii [28] | Mycobacterium kansasii [30] | [33] | [36]
2 µM: Mycobacterium kansasii [22]
3.9 µM: Trichosporon beigelii [4] | Trichosporon beigelii [21] | Lichtheimia corymbifera [26]
15.6 µM: Lichtheimia corymbifera [32]
62.5 µM: [13] | Staphylococcus aureus [25]
8 µM: Mycobacterium avium [5] | Mycobacterium kansasii [17]
1 µM: Mycobacterium kansasii [12] | [16] | Mycobacterium avium [38]
31.2 µM: [3] | Aspergillus fumigatus [19]
16 µM: Mycobacterium avium [1]
125 µM: [7] | Staphylococcus aureus [9] | Enterococcus sp. [31] | Aspergillus fumigatus [41]
> 125 µM: all other assays above
